ChEMBL document CHEMBL4321820, “Identification and Optimization of Mechanism-Based Fluoroallylamine Inhibitors of Lysyl Oxidase-like 2/3” (J Med Chem, 2019)

Assays:
Lysyl oxidase homolog 2 = molecular target: T1, Lysyl oxidase homolog 2 (Homo sapiens, UniProt Q9Y4K0); test: Inhibition of recombinant human C-terminal His-tagged […] (1-774 residues) expressed in mouse myeloma cells using putrescine as substrate preincubated with enzyme for 30 mins followed by substrate addition and measured every 2.5 mins for 30 mins by Amplex-Red oxidation assay
T1 sequence (Q9Y4K0 whole entry): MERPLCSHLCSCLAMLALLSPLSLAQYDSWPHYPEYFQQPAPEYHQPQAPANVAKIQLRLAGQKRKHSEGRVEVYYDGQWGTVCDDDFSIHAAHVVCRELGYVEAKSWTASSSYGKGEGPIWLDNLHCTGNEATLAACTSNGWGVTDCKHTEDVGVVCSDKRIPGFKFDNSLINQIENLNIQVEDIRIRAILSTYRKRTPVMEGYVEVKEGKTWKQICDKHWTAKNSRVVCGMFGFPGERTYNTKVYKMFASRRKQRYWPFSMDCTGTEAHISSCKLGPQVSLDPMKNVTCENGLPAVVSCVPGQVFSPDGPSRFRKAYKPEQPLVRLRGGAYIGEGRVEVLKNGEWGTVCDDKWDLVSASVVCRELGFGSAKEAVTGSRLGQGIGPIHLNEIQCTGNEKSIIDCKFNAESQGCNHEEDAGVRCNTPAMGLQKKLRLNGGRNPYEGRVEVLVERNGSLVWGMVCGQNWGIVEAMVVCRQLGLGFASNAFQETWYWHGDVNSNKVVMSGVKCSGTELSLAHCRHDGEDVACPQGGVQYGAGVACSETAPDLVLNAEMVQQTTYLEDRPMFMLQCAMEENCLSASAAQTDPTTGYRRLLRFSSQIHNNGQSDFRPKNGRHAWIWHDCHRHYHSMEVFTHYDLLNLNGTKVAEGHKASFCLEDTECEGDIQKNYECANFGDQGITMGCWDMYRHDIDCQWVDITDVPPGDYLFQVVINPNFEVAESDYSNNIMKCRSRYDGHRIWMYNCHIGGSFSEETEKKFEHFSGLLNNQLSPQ
Outline: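 LOXL2 enzyme preincubated with compound for 30 min at 37 °C, then Amplex Red (120 µM) / HRP (1.5 U/mL) mix containing 5 mM putrescine added. Buffer: 1.2 M urea, 50 mM sodium borate, pH 8.2. H2O2 fluorescence (ex 565/em 590) read every 2.5 min for 30 min at 37 °C; BAPN 100 µM as positive control; n≥2.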

Protein-lysine 6-oxidase = molecular target: T2, Protein-lysine 6-oxidase (Bos taurus, UniProt P33072); test: Inhibition of LOX in bovine aorta using putrescine as substrate preincubated with enzyme for 30 mins followed by substrate addition and measured every 2.5 mins for 30 mins by Amplex-Red oxidation assay; assay type: tissue-based
T2 sequence (P33072 whole entry): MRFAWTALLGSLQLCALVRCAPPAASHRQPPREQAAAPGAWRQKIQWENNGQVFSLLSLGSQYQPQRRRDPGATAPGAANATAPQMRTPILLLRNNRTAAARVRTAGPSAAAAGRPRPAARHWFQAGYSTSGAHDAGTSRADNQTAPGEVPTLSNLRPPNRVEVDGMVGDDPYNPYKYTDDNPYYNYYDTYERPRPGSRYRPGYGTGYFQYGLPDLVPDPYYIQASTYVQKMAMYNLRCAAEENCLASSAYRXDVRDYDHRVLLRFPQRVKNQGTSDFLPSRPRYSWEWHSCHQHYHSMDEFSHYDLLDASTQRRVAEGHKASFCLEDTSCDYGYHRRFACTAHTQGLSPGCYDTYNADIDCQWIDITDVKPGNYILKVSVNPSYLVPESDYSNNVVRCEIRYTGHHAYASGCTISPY
Outline: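 LOX extracted from calf aorta after PBS washing with 4 M urea/50 mM borate pH 8.2, concentrated on 10 kDa filters into 1.2 M urea/borate with protease inhibitors. Preincubated 30 min at 37 °C with compound, then Amplex Red/HRP with 10 mM putrescine; fluorescence read every 2.5 min for 30 min.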

[1] = molecular target: T3, Amine oxidase [copper-containing] 3 (Homo sapiens, UniProt Q16853); test: Inhibition of recombinant human SSAO using benzylamine as substrate preincubated with enzyme for 30 mins followed by substrate addition and measured every 2.5 mins for 30 mins by Amplex-Red oxidation assay
T3 sequence (Q16853 whole entry): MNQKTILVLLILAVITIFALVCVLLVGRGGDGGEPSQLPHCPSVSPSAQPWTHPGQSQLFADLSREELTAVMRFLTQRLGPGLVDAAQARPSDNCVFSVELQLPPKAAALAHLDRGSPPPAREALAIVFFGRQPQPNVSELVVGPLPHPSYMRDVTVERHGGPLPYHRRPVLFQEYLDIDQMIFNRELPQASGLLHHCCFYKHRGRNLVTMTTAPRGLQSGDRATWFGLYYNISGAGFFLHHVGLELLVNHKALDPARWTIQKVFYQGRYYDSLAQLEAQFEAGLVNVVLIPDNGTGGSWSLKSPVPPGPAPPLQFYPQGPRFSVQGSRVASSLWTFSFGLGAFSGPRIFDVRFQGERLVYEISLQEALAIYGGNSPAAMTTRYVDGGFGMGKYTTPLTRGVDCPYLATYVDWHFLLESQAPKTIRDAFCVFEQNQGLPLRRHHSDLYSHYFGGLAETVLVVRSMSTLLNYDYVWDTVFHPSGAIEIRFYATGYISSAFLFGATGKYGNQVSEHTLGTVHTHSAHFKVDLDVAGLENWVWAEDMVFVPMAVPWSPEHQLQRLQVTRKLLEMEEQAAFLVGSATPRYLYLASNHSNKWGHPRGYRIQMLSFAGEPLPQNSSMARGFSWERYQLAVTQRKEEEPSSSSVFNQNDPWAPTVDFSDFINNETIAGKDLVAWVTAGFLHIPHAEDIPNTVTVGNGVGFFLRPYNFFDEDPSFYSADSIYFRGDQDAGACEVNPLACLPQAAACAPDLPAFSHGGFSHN

[2] = Substrate activity at AOC4 in dog serum assessed as compound oxidation by measuring oxidative turnover at 30 uM measured for 40 mins by horseradish peroxidase-coupled amplex red reagent-based fluorometric assay relative to DMSO; assay type: ADME, cell-free, Canis lupus familiaris
Outline: (§1)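 Compound oxidation measured without substrate by peroxidase-coupled fluorometric read-out of resorufin formation over 40 min at 37 °C in HEPES buffer. Amplex Red 20 µM, HRP 4 U/ml, test compound at final 30 µM. Enzyme source was human recombinant SSAO or AOC4 from diluted dog serum. Benzylamine at 600 µM served as positive control. Signal is expressed relative to DMSO-only background, so a value near 1 means no turnover.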

[3] = molecular target: T3, Amine oxidase [copper-containing] 3; test: Substrate activity at recombinant human SSAO assessed as compound oxidation by measuring oxidative turnover at 30 uM measured for 40 mins by horseradish peroxidase-coupled amplex red reagent-based fluorometric assay relative to DMSO; assay type: ADME; outline: as §1

For `Cc1c(-c2cccc(S(=O)(=O)N(C)C)c2)c2ccccc2n1C/C(F)=C/CN.Cl`, the IC50 (Lysyl oxidase homolog 2; read-out: pIC50 (converted)) was 100 nM, the IC50 (Protein-lysine 6-oxidase; read-out: pIC50 (converted)) was 2000 nM and the IC50 ([1]; read-out: pIC50 (converted)) was 7940 nM. The “fold change (FC)” value [2] was greater than 4 and the “fold change (FC)” value [3] was 1.4.

For `CCOC(=O)c1ccc2c(c1)c(-c1cccc(S(=O)(=O)N(C)C)c1)c(C)n2C/C(F)=C/CN.Cl`, the IC50 (Lysyl oxidase homolog 2; read-out: pIC50 (converted)) was 79.4 nM, the IC50 (Protein-lysine 6-oxidase; read-out: pIC50 (converted)) was 6310 nM and the “fold change (FC)” value [2] was 1. The “fold change (FC)” value [3] was 2.4.

With `Cc1c(-c2cccc(S(=O)(=O)N(C)C)c2)c2cc(C(=O)O)ccc2n1C/C(F)=C/CN.Cl` the IC50 (Lysyl oxidase homolog 2; read-out: IC50) was 5 nM, the IC50 (Protein-lysine 6-oxidase; read-out: IC50) was 1780 nM and the IC50 ([1]; read-out: IC50) was greater than 30000 nM. For the same compound, the “fold change (FC)” value [2] was 1 and the “fold change (FC)” value [3] was 1.
